Test results reported in paper PMC11482939 (bioRxiv, 2025).
pIC50: −log10 of the molar value. “Also recorded” adds a separate entry of the source. Like-named read-outs stand apart in the source and are kept apart here.

Legend:
WS1 fibroblast cell line = assay: Viability assay on non-cancerous fibroblasts; assay type: cell-based; settings: for pIC50: Fibroblast, read-out: fibroblast IC50; for fold higher IC50 / lower toxicity for non-cancerous cells than for UM cells: WS1 fibroblast IC50 vs UM IC50
Method in brief: (§1)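 Cells treated 72 h with a 10-point 1:3 dilution series from nominal 10 μM top (one compound started at 300 nM), n = 4. Viability read by CellTiter-Glo ATP luminescence and normalized to 0.1% DMSO controls. IC50 and % viability derived by four-parameter log(inhibitor) vs. response fit with variable slope.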

[1] = system: MP41 cells extracted from mouse liver metastases; assay: Ex vivo resistance testing of UM cells from mouse liver metastases; assay type: cell-based, human; settings: relative to cells from vehicle group
Method in brief: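 Liver tissue from treated and vehicle mice minced and digested overnight at 4°C in D-MEM with 400 U/mL type IV collagenase and 0.5 μg/mL amphotericin B. Cells grown in UM medium, confirmed as MP41 by RFP fluorescence, then given 10-point 1:3 dilution series for 72 h. Viability read by CellTiter-Glo ATP luminescence relative to 0.1% DMSO.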

[2] = system: MP41 metastatic UM xenograft; assay: Metastatic UM xenograft mouse model; assay type: in vivo, NSG mice; settings: for survival in comparison with the vehicle group: log-rank test, p > 0.10
Method in brief: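 Female NSG mice, 16 weeks old, given 1 × 10^5 FACS-sorted RFP-luciferase-transduced MP41 cells via tail vein; n = 10 per group, randomized. From day 7, test compound dosed at 2 mg/kg IP weekly. Weekly IVIS imaging 10 min after 150 mg/kg IP d-luciferin. Endpoint was >20% weight loss or health decline; organs imaged ex vivo; survival compared by log-rank.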

[3] = system: UM cell lines (MP41, MP38, MP46); assay: Concentration-response cell viability, UM cell lines overall; assay type: cell-based, human; settings: 72 h
UM cells = assay: Synergy testing of romidepsin and quisinostat with other hit compounds; assay type: cell-based, human; settings: plus EC20 of other candidate compound
MP41 and MP38 cells = assay: HDAC3 / HDAC8 inhibitor concentration-response testing; assay type: cell-based, human; settings: alone or in combination
Method in brief: as §1

[4] = system: UM cell lines, including UMM66 cells; assay: Romidepsin from two sources in UM cell lines including UMM66; assay type: cell-based; settings: Homo sapiens, read-out: IC50 in all UM cell lines including UMM66
[5] = Homo sapiens, read-out: UM IC50, UM cell lines, 72 h
[6] = read-out: UM IC50, UM cell lines

Molecule: CCS(=O)(=O)Nc1ccc(Oc2ccc(F)cc2F)c(-c2cn(C)c(=O)c3[nH]ccc23)c1 [Mivebresib]
- pIC50 (WS1 fibroblast cell line): < 5.00
- acquired drug resistance after long-term in vivo treatment [1]: No significant resistance was detected
- metastases detected in organs (ex vivo IVIS) ([2]; femur, spinal cord): prevented the development of detectable spinal cord and femur metastases
- pIC50 [3, 5]: ~6.90

Molecule: Cn1cc(CNCC2CCN(c3ncc(C(=O)NO)cn3)CC2)c2ccccc21 [Quisinostat]
- synergy with the other 16 compounds (UM cells): did not find significant synergy
- pIC50 (WS1 fibroblast cell line): ~6.93
- fold higher IC50 / lower toxicity for non-cancerous cells than for UM cells (WS1 fibroblast cell line): approximately 9 fold
- acquired drug resistance after long-term in vivo treatment [1]: No significant resistance was detected
- survival in comparison with the vehicle group [2]: did not significantly improve survival rates
- pIC50 [3, 5]: ~7.85

Molecule: COc1ccc(Cn2ccc3ccc(C(=O)NO)cc32)cc1 [PCI-34051]
- potency of HDAC3 / HDAC8 inhibitor (MP41 and MP38 cells): neither was potent

Molecule: Cucurbitacin B
- pIC50 [3, 6]: ~7.42

Molecule: COc1cc([C@@H]2c3cc4c(cc3[C@H](O)[C@H]3COC(=O)[C@H]23)OCO4)cc(OC)c1OC [Podofilox]
- pIC50 [3, 5]: ~8.03

Molecule: COc1ccc(-c2nc(N3CCOCC3)c3sc(CN(C)c4ncc(C(=O)NO)cn4)cc3n2)cn1 [Fimepinostat]
- pIC50 (WS1 fibroblast cell line): ~7.26
- fold higher IC50 / lower toxicity for non-cancerous cells than for UM cells (WS1 fibroblast cell line): 4- to 5 fold
- pIC50 [3, 5]: ~7.96

Molecule: CC[C@@]1(O)C(=O)OCc2c1cc1n(c2=O)Cc2cc3ccccc3nc2-1 [(S)-(+)-Camptothecin]
- pIC50 ([3]; Homo sapiens, read-out: UM IC50): ~6.48

Molecule: Nc1ccn([C@@H]2O[C@H](CO)[C@@H](O)C2(F)F)c(=O)n1 [Gemcitabine]
- pIC50 [3, 5]: ~6.31

Molecule: C/C=C1\NC(=O)[C@H]2CSSCC/C=C/[C@H](CC(=O)N[C@H](C(C)C)C(=O)N2)OC(=O)[C@H](C(C)C)NC1=O [Romidepsin]
- synergy with the other 16 compounds (UM cells): did not find significant synergy
- pIC50 [4]: 8.24 to 8.62
- acquired drug resistance after long-term in vivo treatment [1]: No significant resistance was detected
- survival in comparison with the vehicle group [2]: did not significantly improve survival rates; also recorded: did not improve the survival rate
- pIC50 [3, 5]: ~8.46

Molecule: Cc1[nH]c2ccccc2c1CCNCc1ccc(/C=C/C(=O)NO)cc1 [Panobinostat]
- pIC50 (WS1 fibroblast cell line): ~6.91
- fold higher IC50 / lower toxicity for non-cancerous cells than for UM cells (WS1 fibroblast cell line): 4- to 5 fold
- pIC50 [3, 5]: ~7.59

Molecule: CC(C)C[C@H](NC(=O)[C@H](Cc1ccccc1)NC(=O)c1cnccn1)B(O)O [Velcade]
- pIC50 (WS1 fibroblast cell line): ~7.24
- pIC50 [3, 5]: ~8.12
- pIC50 [3, 6]: ~8.10

Molecule: Nc1cc(F)ccc1NC(=O)/C=C/c1cnn(C/C=C/c2ccccc2)c1 [RGFP966]
- potency of HDAC3 / HDAC8 inhibitor (MP41 and MP38 cells): neither was potent
